# Assay results from ChEMBL document CHEMBL4038269, “Design, synthesis and evaluation of novel feruloyl-donepezil hybrids as potential multitarget drugs for the treatment of Alzheimer's disease” (Eur J Med Chem, 2017).
# Active and inactive are the calls of the source.
# Experiments:
# [1] = test system: Mus musculus; experiment: Antinociceptive activity in carrageenan-induced Swiss mouse model of mechanical hyperalgesia at 100 umol/kg, po pretreated for 1 hr followed by carrageenan challenge measured at 3 hrs post dose by Von Frey filament assay; assay type: functional, organism-based
# Procedure, shortened: (§1)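 Male Swiss mice (n=8) dosed orally with 100 µmol/kg or vehicle 1 h before intraplantar carrageenan (100 µg/paw). Mechanical threshold measured by up-and-down Von Frey method after 60 min acclimation on a wire screen. Started at 0.4 g filament, ≥6 trials at 10 s intervals, about 4 s per application. Reported as mean threshold in grams ± SEM.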
# [2] = test system: Mus musculus; experiment: In vivo inhibition of COX-2 activity in carrageenan-induced Swiss mouse serum at 100 umol/kg, po pretreated for 1 hr followed by carrageenan challenge after 3 hrs by ELISA relative to control; assay type: functional
# Procedure, shortened: (§2)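 Male Swiss mice given oral drug (100 µmol/kg) or vehicle 1 h before intraplantar carrageenan (legend: 400 µg/paw). At 3 h, animals anaesthetised with chloral hydrate and cardiac blood taken. Serum separated (1500 rpm, 20 min) and frozen at -70 °C. COX-1, COX-2 and 5-LOX measured by specific sandwich ELISA at 450 nm. Expressed as % enzymatic activity, mean ± SEM, n=8.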
# [3] = test system: Mus musculus; experiment: In vivo inhibition of COX-1 activity in carrageenan-induced Swiss mouse serum at 100 umol/kg, po pretreated for 1 hr followed by carrageenan challenge after 3 hrs by ELISA relative to control; assay type: functional; procedure, shortened: as §2
# [4] = test system: Mus musculus; experiment: Antiinflammatory activity in formalin-induced nociception Swiss mouse model assessed as reduction in time spent licking formalin injected hind paw during inflammatory phase at 100 umol/kg, po pretreated for 1 hr followed by formalin challenge measured after 20 to 30 mins; assay type: functional, organism-based
# Procedure, shortened: (§3)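 Male Swiss mice (22-28 g), n=8 per group, given oral vehicle (saline + DMSO 2%) or 100 µmol/kg 1 h before formalin (5% in 0.9% saline, 20 µl) into the right hind paw sub-plantar region. Morphine 39 µmol/kg i.p. was given 30 min before. Paw-licking time recorded at 0–5 min (neurogenic phase) and 20–30 min (inflammatory phase).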
# [5] = test system: Mus musculus; experiment: Anti-inflammatory activity in Swiss mouse assessed as reduction in carrageenan-induced paw edema at 100 umol/kg, po pretreated for 1 hr followed by carrageenan challenge after 3 hrs by plethysmometer; assay type: functional, organism-based
# Procedure, shortened: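 Adult male Swiss mice (22-28 g), fasted overnight, given vehicle (DMSO 2% in sterile saline) or 100 µmol/kg orally 1 h before intraplantar carrageenan. Methods give 400 µg/20 µl and n=10 per group; figure legend gives 100 µg/paw and n=8. Right hind paw volume read by plethysmometer at 1, 3 and 5 h. Reported as change in µL from basal volume, mean ± SEM.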
# [6] = test system: Mus musculus; experiment: Antiinflammatory activity in formalin-induced nociception Swiss mouse model assessed as reduction in time spent licking formalin injected hind paw during neurogenic phase at 100 umol/kg, po pretreated for 1 hr followed by formalin challenge measured up to 5 mins; assay type: functional, organism-based; procedure, shortened: as §3
# [7] = Antioxidant activity assessed as DPPH radical scavenging activity measured after 30 mins; assay type: functional
# Procedure, shortened: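 DPPH scavenging: compound at 12.5, 25, 50 and 100 µM in ethanol (4 mL) mixed with 1 mL of 0.5 mM DPPH in ethanol. Shaken 30 min at room temperature, absorbance read at 517 nm. % inhibition = (A control − A sample)/A control × 100. Run in triplicate; EC50 obtained by linear regression of mean values.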
# [8] = biological target: Acetylcholinesterase (Electrophorus electricus, UniProt O42275); experiment: Inhibition of Electrophorus electricus AChE using acetylthiocholine iodide as substrate pretreated for 10 mins followed by substrate addition measured at 12 secs interval for 5 mins by Ellman's method
# [9] = test system: SH-SY5Y; experiment: Antioxidant activity in human SH-SY5Y cells assessed as reduction in H2O2-induced reactive oxygen species formation at 10 uM measured after 24 hrs by DCFH-DA probe based fluorescence assay; assay type: functional, cell-based
# [10] = test system: Mus musculus; experiment: Neurotoxicity in Swiss mouse assessed as induction of motor impairment at 100 umol/kg, po measured after 1 hr by open filed test; assay type: toxicity, organism-based; conditions: in vivo
# Procedure, shortened: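 Male Swiss mice (n=8) given vehicle or compound orally 1 h before open-field test. Crossings of the central four and peripheral 12 squares counted separately.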
# [11] = Cytotoxicity against human SH-SY5Y cells assessed as reduction in cell viability at 40 uM after 24 hrs by MTT assay relative to control; assay type: cell-based; conditions: read-out: INH
# Procedure, shortened: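 SH-SY5Y cells seeded at 2 x 10^4 cells/well, grown 24 h, then exposed to compound 1.25–40 µM for 24 h at 37 °C. MTT (5 mg/mL in PBS) added for 2 h and formazan dissolved in isopropanol. Read at 570 nm, reference 690 nm. Viability loss reported as percent at the top concentration, 40 µM.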
# [12] = test system: SH-SY5Y; experiment: Pro-oxidant activity in human SH-SY5Y cells assessed as increase in H2O2-induced reactive oxygen species formation at 20 to 40 uM pretreated for 24 hrs followed by H2O2 addition by DCFH-DA probe based fluorescence assay; assay type: ADME, cell-based
# [13] = Metal chelating activity assessed as absorption maximum for compound-Zn2+ complex formation at 75 uM after 30 mins by UV-Vis spectrophotometric method; assay type: functional
# Procedure, shortened: (§4)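 UV-Vis spectra in ethanol of compound at 75 µM alone or after 30 min incubation with CuSO4, FeSO4, FeCl3 or ZnCl2 (150 µM). Absorption maxima recorded.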
# [14] = Metal chelating activity assessed as absorption maximum for compound-Cu2+ complex formation at 75 uM after 30 mins by UV-Vis spectrophotometric method (reference value: 237.2 nanometer); assay type: functional; procedure, shortened: as §4
# [15] = test system: Mus musculus; experiment: Anti-inflammatory activity in Swiss mouse model of LPS-induced peritonitis assessed as inhibition of leukocyte migration at 100 umol/kg, po pretreated for 30 mins followed by LPS challenge measured after 4 hrs by Neubauer chamber method; assay type: functional, organism-based
# Procedure, shortened: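 Adult male Swiss mice (22-28 g), n=8 per group, dosed orally with 100 µmol/kg or vehicle (saline + DMSO 2%). 30 min later E. coli 026:B6 LPS, 100 µg/kg i.p. in sterile saline. Killed at 4 h by halothane overdose. Peritoneum lavaged with 10 ml PBS containing 0.5% sodium citrate. Total leukocytes counted in a Neubauer chamber, expressed as cells per cavity, mean ± SEM.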
# [16] = Metal chelating activity assessed as compound-Fe3+ complex formation at 75 uM after 30 mins by UV-Vis spectrophotometric method; assay type: functional; procedure, shortened: as §4
# [17] = test system: SH-SY5Y; experiment: Antioxidant activity in human SH-SY5Y cells assessed as increase in GSH level at 20 uM after 24 hrs by MCB probe based assay relative to control; assay type: functional
# Procedure, shortened: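 SH-SY5Y cells (DMEM, 10% FBS, 37 °C, 5% CO2) seeded at 2 x 10^4 cells/well and grown 24 h. Treated with 20 µM compound for 3-24 h. Then 50 µM monochlorobimane in PBS for 30 min at 37 °C. GSH fluorescence read at ex 360/em 465 nm, as % of control cells. Mean ± SD of three independent experiments.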
# [18] = test system: Mus musculus; experiment: Antinociceptive activity in carrageenan-induced Swiss mouse model of mechanical hyperalgesia at 100 umol/kg, po pretreated for 1 hr followed by carrageenan challenge measured at 3 hrs to 7 hrs post dose by Von Frey filament assay; assay type: functional, organism-based; procedure, shortened: as §1
# [19] = test system: SH-SY5Y; experiment: Antioxidant activity in human SH-SY5Y cells assessed as reduction in H2O2-induced reactive oxygen species formation at 40 uM measured after 24 hrs by DCFH-DA probe based fluorescence assay relative to control; assay type: functional; design: scale not given: the % may be the effect or the level left
# [20] = Metal chelating activity assessed as absorption maximum for compound-Fe2+ complex formation at 75 uM after 30 mins by UV-Vis spectrophotometric method (reference value: 237.2 nanometer); assay type: functional; procedure, shortened: as §4
# [21] = test system: SH-SY5Y; experiment: Antioxidant activity in human SH-SY5Y cells assessed as reduction in H2O2-induced reactive oxygen species formation measured after 24 hrs by DCFH-DA probe based fluorescence assay; assay type: functional, cell-based
# [22] = biological target: Acetylcholinesterase (Electrophorus electricus) (UniProt O42275); experiment: Inhibition of Electrophorus electricus AChE at 30 uM using acetylthiocholine iodide as substrate pretreated for 10 mins followed by substrate addition measured at 12 secs interval for 5 mins by Ellman's method relative to control
# Procedure, shortened: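 Enzyme (0.5 U/mL) with DTNB (10 mM) in 0.1 M sodium phosphate pH 7.4; compound at 30 μM preincubated 10 min, then acetylthiocholine or butyrylthiocholine iodide added ([…]); A412 read every 12 s for 5 min. Velocity as percent of vehicle control; means and pooled SD from 2-4 experiments in triplicate. DMSO ≤0.2% final.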
# [23] = biological target: Cholinesterase (Equus caballus) (UniProt P81908); experiment: Inhibition of equine serum BuChE at 30 uM using butyrylthiocholine iodide as substrate pretreated for 10 mins followed by substrate addition measured at 12 secs interval for 5 mins by Ellman's method relative to control
# [24] = biological target: Cholinesterase (Equus caballus, UniProt P81908); experiment: Inhibition of equine serum BuChE using butyrylthiocholine iodide as substrate pretreated for 10 mins followed by substrate addition measured at 12 secs interval for 5 mins by Ellman's method
# Procedure, shortened: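 Ellman assay in 0.1 M sodium phosphate pH 7.4, enzyme 0.5 U/mL, DTNB 10 mM; concentration series preincubated 10 min before butyrylthiocholine iodide ([…]); A412 over 5 min at 12 s intervals. IC50 from fitted concentration-response curves, geometric mean of independent experiments, each in triplicate; DMSO ≤0.2% final.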
# [25] = Homo sapiens, SH-SY5Y, 24 h, read-out: IC50
# Chain of Acetylcholinesterase (O42275 whole entry): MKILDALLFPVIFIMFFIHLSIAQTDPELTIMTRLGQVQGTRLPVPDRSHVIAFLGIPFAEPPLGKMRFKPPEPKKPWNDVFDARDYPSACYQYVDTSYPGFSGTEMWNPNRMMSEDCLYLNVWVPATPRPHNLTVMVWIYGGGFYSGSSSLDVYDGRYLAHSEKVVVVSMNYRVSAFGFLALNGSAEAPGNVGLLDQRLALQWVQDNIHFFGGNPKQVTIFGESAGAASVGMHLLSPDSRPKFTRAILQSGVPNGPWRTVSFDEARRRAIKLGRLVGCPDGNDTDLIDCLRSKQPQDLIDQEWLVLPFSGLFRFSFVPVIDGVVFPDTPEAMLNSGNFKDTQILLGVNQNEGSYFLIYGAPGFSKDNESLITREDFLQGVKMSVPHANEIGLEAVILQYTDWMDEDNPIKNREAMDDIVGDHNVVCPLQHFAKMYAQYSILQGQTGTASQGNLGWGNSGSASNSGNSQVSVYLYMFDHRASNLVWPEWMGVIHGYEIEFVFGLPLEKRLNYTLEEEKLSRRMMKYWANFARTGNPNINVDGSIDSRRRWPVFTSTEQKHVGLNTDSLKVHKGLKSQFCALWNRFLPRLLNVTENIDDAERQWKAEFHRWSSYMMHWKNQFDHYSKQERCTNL
# Chain of Acetylcholinesterase (Electrophorus electricus) (O42275 24-633 limits assumed): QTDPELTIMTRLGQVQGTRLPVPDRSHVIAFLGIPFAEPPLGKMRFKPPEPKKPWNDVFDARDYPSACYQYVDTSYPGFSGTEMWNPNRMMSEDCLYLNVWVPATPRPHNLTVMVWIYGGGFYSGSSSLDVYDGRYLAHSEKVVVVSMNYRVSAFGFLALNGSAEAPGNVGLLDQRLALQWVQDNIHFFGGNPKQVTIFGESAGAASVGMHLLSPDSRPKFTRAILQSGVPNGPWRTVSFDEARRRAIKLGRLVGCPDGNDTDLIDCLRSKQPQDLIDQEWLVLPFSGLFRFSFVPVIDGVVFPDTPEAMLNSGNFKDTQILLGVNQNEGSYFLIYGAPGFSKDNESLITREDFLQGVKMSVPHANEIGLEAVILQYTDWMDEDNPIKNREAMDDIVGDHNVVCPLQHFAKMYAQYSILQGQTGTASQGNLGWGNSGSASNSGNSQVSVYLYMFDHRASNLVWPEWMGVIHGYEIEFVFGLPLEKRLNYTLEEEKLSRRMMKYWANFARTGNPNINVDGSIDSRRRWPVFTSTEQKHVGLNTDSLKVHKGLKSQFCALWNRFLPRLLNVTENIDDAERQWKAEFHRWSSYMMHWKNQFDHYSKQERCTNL
# Chain of Cholinesterase (P81908 whole entry): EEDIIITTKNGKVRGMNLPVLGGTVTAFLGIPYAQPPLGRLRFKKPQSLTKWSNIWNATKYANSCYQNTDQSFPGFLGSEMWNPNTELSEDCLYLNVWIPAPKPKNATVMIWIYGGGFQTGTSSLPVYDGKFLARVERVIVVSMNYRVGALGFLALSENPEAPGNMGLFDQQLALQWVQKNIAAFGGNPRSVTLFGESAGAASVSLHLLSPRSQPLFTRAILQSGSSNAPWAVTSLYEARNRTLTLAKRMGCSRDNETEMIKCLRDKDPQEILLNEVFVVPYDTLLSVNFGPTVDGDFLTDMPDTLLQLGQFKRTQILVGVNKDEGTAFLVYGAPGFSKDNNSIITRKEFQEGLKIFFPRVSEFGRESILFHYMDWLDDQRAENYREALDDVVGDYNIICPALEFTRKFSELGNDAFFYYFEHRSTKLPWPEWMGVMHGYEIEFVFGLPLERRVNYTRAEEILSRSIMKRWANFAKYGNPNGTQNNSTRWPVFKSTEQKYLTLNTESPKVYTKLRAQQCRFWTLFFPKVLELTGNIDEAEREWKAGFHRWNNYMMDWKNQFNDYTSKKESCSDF
# Chain of Cholinesterase (Equus caballus) (P81908 whole entry): as above
smiles,measurement,setting,value
COc1ccc2c(c1)c(CC(=O)O)c(C)n2C(=O)c1ccc(Cl)cc1 [INDOMETHACIN],Activity,[1],Active
same,inhibition in vivo at 100 µmol/kg,[2],42%
same,inhibition in vivo at 100 µmol/kg,[3],50%
same,Activity,[4],Active
same,Activity,[5],Active
same,Activity,[6],Active
COc1ccc(CN2CCC(COC(=O)/C=C/c3ccc(O)c(OC)c3)CC2)cc1,EC50,[7],78.1 µM
same,IC50,[8],> 30 µM
COc1cc(/C=C/C(=O)OCC2CCN(Cc3ccc(Br)cc3)CC2)ccc1O,Activity,[1],Active
same,Activity,[9],Active
same,Activity,[10],Non-Toxic
same,inhibition in vivo at 100 µmol/kg,[2],60%
same,"cytotoxicity at 24 h, 40 µM",[11],28%
same,Activity,[12],Toxic
same,Activity,[13],inactive
same,Activity,[14],Active
same,inhibition,[15],Active
same,inhibition in vivo at 100 µmol/kg,[3],30%
same,EC50,[7],45.4 µM
same,Activity,[16],inactive
same,Activity,[4],Active
same,Activity,[17],inactive
same,Activity,[18],Active
same,Activity,[5],Active
same,IC50,[8],> 30 µM
same,Activity,[19],<50%
same,Activity,[20],Active
COc1cc(/C=C/C(=O)OCC2CCN(Cc3ccc(N4CCOCC4)cc3)CC2)ccc1O,EC50,[7],73.8 µM
same,IC50,[8],> 30 µM
COc1ccc(/C=C/C(=O)OCC2CCN(Cc3ccc(N4CCOCC4)cc3)CC2)cc1O,EC50,[7],> 100 µM
same,IC50,[8],> 30 µM
COc1cc(/C=C/C(=O)O)ccc1O [FERULATE],IC50,[21]; [25],11.8 µM
same,EC50,[7],35.5 µM
COc1ccc(/C=C/C(=O)OCC2CCN(Cc3ccc4c(c3)OCO4)CC2)cc1O,IC50,[21]; sh-sy5y,Not Active
same,EC50,[7],> 100 µM
same,IC50,[8],> 30 µM
COc1ccc(/C=C/C(=O)O)cc1O [ISOFERULIC ACID],EC50,[7],> 100 µM
COc1cc(/C=C/C(=O)OCC2CCN(Cc3ccc([N+](=O)[O-])cc3)CC2)ccc1O,inhibition,[22],50%
same,Activity,[21],Dose-dependent effect
same,IC50,[21]; [25],25.9 µM
same,"cytotoxicity at 24 h, 40 µM",[11],9%
same,Activity,[13],inactive
same,Activity,[14],Active
same,EC50,[7],46.7 µM
same,Activity,[16],inactive
same,inhibition,[23],4.3%
same,fold change (FC),[17],1.2
same,IC50,[8],16.7 µM
same,Activity,[20],Active
COc1ccc(/C=C/C(=O)OCC2CCN(Cc3ccc(Cl)cc3)CC2)cc1O,EC50,[7],12.5 µM
same,IC50,[8],> 30 µM
COc1cc(/C=C/C(=O)OCC2CCN(Cc3ccc4c(c3)OCO4)CC2)ccc1O,EC50,[7],> 100 µM
same,IC50,[8],> 30 µM
COc1cc(/C=C/C(=O)OCC2CCN(Cc3ccc(Cl)cc3)CC2)ccc1O,EC50,[7],20.5 µM
same,IC50,[8],> 30 µM
Cc1c(C)c2c(c(C)c1O)CCC(C)(C(=O)O)O2 (configuration not stated) [TROLOX],EC50,[7],4.86 µM
COc1ccc(/C=C/C(=O)OCC2CCN(Cc3ccc(Br)cc3)CC2)cc1O,EC50,[7],> 100 µM
same,IC50,[8],> 30 µM
COc1ccc(/C=C/C(=O)OCC2CCN(Cc3ccc([N+](=O)[O-])cc3)CC2)cc1O,EC50,[7],> 100 µM
same,IC50,[8],> 30 µM
COc1ccc(CN2CCC(COC(=O)/C=C/c3ccc(OC)c(O)c3)CC2)cc1,EC50,[7],> 100 µM
same,IC50,[8],> 30 µM
COc1ccc(/C=C/C(=O)OCC2CCN(Cc3ccccc3)CC2)cc1O,EC50,[7],> 100 µM
same,IC50,[8],> 30 µM
COc1cc2c(cc1OC)C(=O)C(CC1CCN(Cc3ccccc3)CC1)C2 (configuration not stated) [DONEPEZIL],IC50,[21]; sh-sy5y,Not Active
same,Activity,[19],<50%
COc1cc(/C=C/C(=O)CC(=O)/C=C/c2ccc(O)c(OC)c2)ccc1O [CURCUMIN],IC50,[24],> 300 µM
